# Measured values reported in ChEMBL document CHEMBL1153723, “Cytotoxic effects of cardiac glycosides in colon cancer cells, alone and in combination with standard chemotherapeutic drugs” (J Nat Prod, 2009).
# Active and inactive are the calls of the source. No cut-off for these calls is given here.
# Tests used:
# HCT-116 [1] = assay: Cytotoxicity against human HCT116 cells after 72 hrs by FMCA method; format: functional, cell-based; conditions: HCT-116, 72 h
# How it was run: (§1)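 FMCA: cells seeded at 5000/well onto compound plates at nine concentrations (1:2 serial dilutions in PBS from DMSO solutions), in duplicate, for 72 h at 37 °C. Then washed, given fluorescein diacetate for 50 min at 37 °C, and fluorescence read at 485/520 nm. HT29 and CC20 were grown in DMEM, HCT116 in McCoy's 5A. IC50 from nonlinear regression of log concentration–effect curves; three independent experiments, mean ± SEM.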
# HT-29 [2] = assay: Cytotoxicity against human HT-29 cells after 72 hrs by FMCA method; format: functional, cell-based; conditions: HT-29, 72 h; how it was run: as §1
# [3] = Cytotoxicity against human CC20 cells after 72 hrs by FMCA method relative to digoxin; format: functional
# [4] = Cytotoxicity against human CC20 cells assessed as survival index at 10 uM after 72 hrs by FMCA method; format: functional; conditions: CC20, 72 h, read-out: Survival
# How it was run: (§2)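 Library screen by FMCA at a final 10 µM (10 mM DMSO stocks diluted in PBS); 5000 cells/well, 72 h at 37 °C, then fluorescein diacetate for 50 min with fluorescence at 485/520 nm. Survival index is well fluorescence as % of control wells after blank subtraction. QC required signal/blank >10 and CV <30% in control and blank wells.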
# HT-29 [5] = assay: Cytotoxicity against human HT-29 cells assessed as survival index at 10 uM after 72 hrs by FMCA method; format: functional; conditions: HT-29, 72 h, read-out: Survival; how it was run: as §2
# [6] = Cytotoxicity against human CC20 cells after 72 hrs by FMCA method; format: functional, cell-based; conditions: CC20, 72 h; how it was run: as §1
# HT-29 [7] = assay: Cytotoxicity against human HT-29 cells after 72 hrs by FMCA method relative to digoxin; format: functional
# HCT-116 [8] = assay: Cytotoxicity against human HCT116 cells assessed as survival index at 10 uM after 72 hrs by FMCA method; format: functional; conditions: HCT-116, 72 h, read-out: Survival; how it was run: as §2
# HCT-116 [9] = assay: Cytotoxicity against human HCT116 cells after 72 hrs by FMCA method relative to digoxin; format: functional
# HT-29 [10] = assay: Inhibition of TNF-alpha-stimulated NF-kappaB translocation from cytoplasm to nucleus in human HT-29 cells at 0.4 to 10 uM; format: functional, cell-based
# How it was run: (§3)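 NF-κB activation high-content kit run per manufacturer: TNF-α-stimulated cells treated at 0.4, 2 and 10 µM (or 0.2, 1 and 5 µM). Cytoplasm-to-nucleus translocation of NF-κB quantified by automated imaging (ArrayScan). TNF-α and bortezomib served as controls.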
# [11] = Cytotoxicity against human colon cancer cells after 72 hrs by FMCA method; format: functional, cell-based; conditions: Primary cultures of tumor cells from patients
# [12] = Inhibition of Na+/K+ ATPase relative to digoxin
# HeLa = assay: Inhibition of TNF-alpha-stimulated NF-kappaB translocation from cytoplasm to nucleus in human HeLa cells at 0.4 to 10 uM; format: functional, cell-based; how it was run: as §3
# MCF7 = assay: Inhibition of TNF-alpha-stimulated NF-kappaB translocation from cytoplasm to nucleus in human MCF7 cells at 0.4 to 10 uM; format: functional, cell-based; how it was run: as §3
SMILES,IC50 (HCT-116 [1]) [nM],IC50 (HT-29 [2]) [nM],Activity [3],viability at 10 µM [4] [%],viability at 10 µM (HT-29 [5]) [%],IC50 [6] [nM],Activity (HT-29 [7]),viability at 10 µM (HCT-116 [8]) [%],Activity (HCT-116 [9]),inhibition (HT-29 [10]),IC50 [11] [nM],Activity [12],inhibition (HeLa),inhibition (MCF7)
C[C@@H]1O[C@@H](O[C@H]2CC[C@]3(C=O)[C@H]4CC[C@]5(C)[C@@H](C6=CC(=O)OC6)CC[C@]5(O)[C@@H]4CC[C@]3(O)C2)[C@H](O)[C@H](O)[C@H]1O [CONVALLATOXIN],< 40,550,0.03,1,20,< 40,0.39,3,0.04,–,–,–,–,–
CO[C@H]1C[C@H](O[C@H]2CC[C@]3(C=O)[C@H]4CC[C@]5(C)[C@@H](C6=CC(=O)OC6)CC[C@]5(O)[C@@H]4CC[C@]3(O)C2)O[C@H](C)[C@H]1O [CYMARIN],–,–,–,2,26,–,–,4,–,–,–,–,–,–
C[C@@H]1CC[C@@]2(OC1)O[C@H]1[C@@H](O)[C@H]3[C@@H]4CC[C@H]5C[C@@H](O[C@@H]6O[C@H](CO)[C@H](O[C@@H]7O[C@H](CO)C(O)[C@H](O[C@@H]8OC[C@@H](O)[C@H](O)[C@H]8O)[C@H]7O[C@@H]7O[C@H](CO)[C@H](O)[C@H](O[C@@H]8O[C@H](CO)[C@@H](O)[C@H](O)[C@H]8O)[C@H]7O)[C@H](O)[C@H]6O)[C@H](O)C[C@]5(C)[C@H]4CC[C@]3(C)[C@H]1[C@@H]2C (stereo partly drawn) [DIGITONIN],8700,5600,–,88,74,9600,–,62,–,–,–,–,–,–
C[C@H]1O[C@@H](O[C@H]2[C@@H](O)C[C@H](O[C@H]3[C@@H](O)C[C@H](O[C@H]4CC[C@@]5(C)[C@H](CC[C@@H]6[C@@H]5CC[C@]5(C)[C@@H](C7=CC(=O)OC7)CC[C@]65O)C4)O[C@@H]3C)O[C@@H]2C)C[C@H](O)[C@@H]1O [DIGITOXIN],740,4070,1.71,2,28,410,2.91,4,2.74,inactive,100,0.3,inactive,inactive
C[C@H]1O[C@@H](O[C@H]2[C@@H](O)C[C@H](O[C@H]3[C@@H](O)C[C@H](O[C@H]4CC[C@@]5(C)[C@H](CC[C@@H]6[C@@H]5C[C@@H](O)[C@]5(C)[C@@H](C7=CC(=O)OC7)CC[C@]65O)C4)O[C@@H]3C)O[C@@H]2C)C[C@H](O)[C@@H]1O [DIGOXIN],270,1400,1,1,24,240,1,4,1,inactive,100,1,inactive,inactive
CC(=O)O[C@H]1CC[C@@]2(C)[C@H](CC[C@@H]3[C@@H]2CC[C@]2(C)[C@@H](C4=CC(=O)OC4)[C@@H](OC(C)=O)C[C@]32O)C1 [GITOXIGENIN DIACETATE],–,–,–,2,40,–,–,17,–,–,–,–,–,–
C[C@]12CC[C@H](O)C[C@H]1CC[C@@H]1[C@@H]2CC[C@]2(C)[C@@H](C3=CC(=O)OC3)[C@@H](O)C[C@]12O [GITOXIGENIN],–,–,–,54,81,–,–,63,–,–,–,–,–,–
CC(=O)O[C@H]1C[C@H](O[C@H]2[C@@H](O)C[C@H](O[C@H]3[C@@H](O)C[C@H](O[C@H]4CC[C@@]5(C)[C@H](CC[C@@H]6[C@@H]5C[C@@H](O)[C@]5(C)[C@@H](C7=CC(=O)OC7)CC[C@]65O)C4)O[C@@H]3C)O[C@@H]2C)O[C@H](C)[C@H]1O[C@@H]1O[C@H](CO)[C@@H](O)[C@H](O)[C@H]1O [LANATOSIDE C],–,–,–,2,40,–,–,5,–,–,–,–,–,–
CO[C@H]1[C@H](O)[C@H](O[C@H]2CC[C@@]3(C)[C@H](CC[C@@H]4[C@@H]3CC[C@]3(C)[C@@H](C5=CC(=O)OC5)CC[C@]43O)C2)O[C@@H](C)[C@@H]1O [NERIIFOLIN],–,–,–,2,19,–,–,3,–,–,–,–,–,–
CO[C@H]1C[C@H](O[C@H]2CC[C@@]3(C)[C@H](CC[C@@H]4[C@@H]3CC[C@]3(C)[C@@H](C5=CC(=O)OC5)[C@@H](OC(C)=O)C[C@]43O)C2)O[C@@H](C)[C@@H]1O [OLEANDRIN],80,440,0.38,2,20,90,0.31,3,0.3,inactive,–,0.42,inactive,inactive
C[C@@H]1O[C@@H](O[C@H]2C[C@@H](O)[C@]3(CO)[C@H]4[C@H](O)C[C@]5(C)[C@@H](C6=CC(=O)OC6)CC[C@]5(O)[C@@H]4CC[C@]3(O)C2)[C@H](O)[C@H](O)[C@H]1O [OUABAIN],–,–,–,3,22,–,–,4,–,–,–,–,–,–
CO[C@H]1[C@H](O)[C@H](O[C@H]2CC[C@@]3(C=O)[C@H](CC[C@@H]4[C@@H]3CC[C@]3(C)[C@@H](C5=CC(=O)OC5)CC[C@]43O)C2)O[C@@H](C)[C@@H]1O [PERUVOSIDE],–,–,–,2,24,–,–,3,–,–,–,–,–,–
C[C@@H]1O[C@@H](O[C@@H]2C=C3CC[C@@H]4[C@H](CC[C@]5(C)[C@@H](c6ccc(=O)oc6)CC[C@]45O)[C@@]3(C)CC2)[C@H](O)[C@H](O)[C@H]1O [PROSCILLARIDIN],60,550,0.21,3,18,< 300,0.39,1,0.22,–,–,0.054,–,–
C[C@]12CC[C@H](O)C[C@H]1CC[C@@H]1[C@@H]2[C@H](O)C[C@]2(C)[C@@H](C3=CC(=O)OC3)CC[C@]12O [SARMENTOGENIN],–,–,–,4,63,–,–,26,–,–,–,–,–,–
C[C@]12CC[C@H]3[C@@H](CC[C@]4(O)C[C@@H](O)CC[C@]34C=O)[C@@]1(O)CC[C@@H]2C1=CC(=O)OC1 [STROPHANTHIDIN],–,–,–,3,58,–,–,21,–,–,–,–,–,–
